This note sets out measurements from ChEMBL document CHEMBL5104207, “Synthesis, biological evaluation and computational studies of pyrazole derivatives as Mycobacterium tuberculosis CYP121A1 inhibitors” (RSC Med Chem, 2022).

In brackets after ≈: the same amount, converted by molar mass.

The assay deals with Mycobacterium tuberculosis. The experiment in a line: Antimycobacterial activity against Mycobacterium tuberculosis H37Rv assessed as inhibition of bacterial growth for 5 weeks by spot culture growth inhibition assay. The conditions noted are these: 840 h. The assay is classed as functional. In short, it runs like this: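 M. tuberculosis H37Rv grown shaking at 37 °C in 7H9 with 0.5% glycerol, 10% OADC and 0.025% Tween 80 to OD 1, then diluted 1:100 and 2 µL spotted. Wells hold 7H10 agar with 0.5% glycerol and 10% OADC plus compound, two-fold serial dilutions in DMSO from 150 μg mL-1. Plates used within 24 h. Incubated 37 °C for five weeks, then MIC90 recorded.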

`CC(C)Oc1ccc(-c2nn(-c3ccc(Cl)cc3)cc2Cn2ccnc2)cc1`: the MIC90 (usually the lowest concentration that inhibits either 90% of growth or 90% of the strains tested, depending on the study) was 15.3 µM (≈ 6.01 µg/mL).
